Mot1-301 SUMO: yeast Mot1-301 growth rescue at high temperature, primary screen, SUMOylation pathway inhibitor project, S. cerevisiae, ATP luminescence, 38.5C. S. cerevisiae Mot1-301 growth rescue; percent above DMSO median, 100 means doubled. growth rescue, % at 18.8 µM. actives 1% (n = 320,000). AID 2716, 2010;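 active means every valid replicate shows activation above 250% relative to neutral control wells; inactive means the rest, any valid replicate at or below 250%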;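 further: OY570 slx delta 5 strain wells were the positive control but not used for scaling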
KCNQ1 block: inhibitors of human KCNQ1 channel, primary screen, cell-based, thallium flux, high-throughput; Potassium voltage-gated channel subfamily KQT member 1 (Homo sapiens), P51787; CHO-K1 KCNQ1, FluxOR thallium flux fluorescence; active compounds read high; actives 1.3% (n = 310,000); B-score at 10 µM; AID 2642, 2010;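 active means compounds whose thallium flux B-score, printed positive for inhibition, exceeds three library SD while starting fluorescence stays within three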;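 further: channel opened by potassium depolarization with thallium stimulus after 20 min compound exposure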
KCNQ1 act: potentiators or activators of KCNQ1 channel, primary screen, cell-based, thallium flux, high-throughput; CHO-K1 KCNQ1, thallium flux FluxOR fluorescence; active compounds read high; B-score at 10 µM; actives 0.35% (n = 310,000); AID 2648, 2010;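 active means fluorescence ratio B-score, a plate-corrected score, at least three library SD, with initial intensity B-score within 5 SD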
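Assay system: stable KCNQ1 CHO-K1 line; medium: assay buffer, equal DMSO in all wells; timing: 90 min dye loading and 20 min compound exposure, both at room temperature; technique: kinetic FluxOR thallium fluorescence, 10-s 1-Hz baseline, 110-s post-stimulus read; read-out basis: B score of baseline-normalized fluorescence ratio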
AI-2 QS mod: Vibrio harveyi AI-2 quorum sensing modulators, primary screen, JMH597 strain, luminescence/OD600 ratio. Vibrio harveyi JMH597 AI-2 luminescence/OD600 ratio, 9 h; active compounds read low; strain lacks LuxN and CqsS sensors; 0 = neutral-control median. activity change, % at 7.5 µM. actives 0.4% (n = 300,000); in the data active means activity change below about -75%, passing the limit was not always enough;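 further: luminescence divided by OD600 gain over 9 h not by final OD600 alone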
hERG protect: hERG rescue from dofetilide block, primary screen, cell-based, CHO-hERG, FluxOR thallium flux, dofetilide IC70; Voltage-gated inwardly rectifying potassium channel KCNH2 (Homo sapiens), Q12809; dofetilide IC70 present; activation (rescue from dofetilide block), less the hit threshold, % at 10 µM; actives 0.51% (n = 310,000);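 active means activation above the mean of controls blocked by dofetilide plus 5 SD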;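 further: thallium influx through hERG after potassium depolarization seen as dye fluorescence rise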
Cl transport mod: KCC2 cotransporter modulators, thallium flux, primary screen, cell-based, HEK293 KCC2, FluoZin-2 fluorescence, MLSMR | Solute carrier family 12 member 5 (Homo sapiens), Q9H2X9 | KCC2 cells, thallium flux FluoZin-2 fluorescence | B-score of Tl+ flux slope (higher = more flux/activation; lower = inhibition) at 10 µM | actives 2.2% (n = 190,000);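 active means thallium flux slope and its plate-corrected score both differing from the plate sample mean at a set confidence after two filtering rounds, in either direction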;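 further: slope of fluorescence scaled to starting intensity during 10 to 20 s after thallium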
* = called active by the depositor; i = inactive; / = not tested or not shown. Compounds with a hit are over-represented: about 4.2% of the library has one in this group of screens.

SMILES | Mot1-301 SUMO | KCNQ1 block | KCNQ1 act | AI-2 QS mod | hERG protect | Cl transport mod
CC(C)CN1C(=S)SC(C)(C)C1n1oc(=O)n(-c2ccc(Cl)cc2)c1=O (stereo not drawn) | 34.7 | 15* | i | 8.0 | -9.6 | /
Cc1cc(C)c2nc(SCC(=O)NCCC3=CCCCC3)cc(C)c2c1 | 18.5 | i | i | 13.3 | -11.7 | 12.1*
CC(N)c1ccc(Cl)cc1Cl (stereo not drawn) | -2.0 | i | i | 30.3 | -4.5 | -1.23
Cc1ccc(C(=O)O)cc1N1C(=O)c2cccc3c([N+](=O)[O-])ccc(c23)C1=O | 29.2 | i | i | 8.4 | -20.9 | /
CCN1CCN(C(=O)c2cc3cc(Cl)ccc3[nH]2)CC1 | 155.0 | i | i | -76.8* | -4.8 | /
COc1ccccc1N1CCN(C(=O)C2CCN(S(=O)(=O)c3ccccc3F)CC2)CC1 | -1.5 | / | / | / | / | /
CC(OC(=O)c1cc2c(ccc3ccccc32)oc1=O)c1nc2ccccc2s1 (stereo not drawn) | 21.0 | 9* | i | 25.7 | -32.6 | -1.33
CC(=O)Nc1nc2n(n1)C(c1ccccc1)C=C(c1ccccc1)N2 (stereo not drawn) | -1.9 | i | i | 21.6 | -0.8 | 0.0826
COc1cc(CN(C)Cc2ccccc2)cc(OC)c1O | -12.5 | i | i | 10.7 | -6.1 | 0.00583
C/C(=C\C(=O)c1ccccc1)NNC(=O)c1ccc(Cl)cc1 | 8.3 | i | i | 9.8 | 6.5* | /
COc1ccc(CCNC(=O)c2ccc3nc(N4CCCCC4)sc3c2)cc1OC | -4.4 | i | i | 10.5 | -3.1 | /
CCCn1c2c(c(O)c(C(=O)Nc3nc(C)cs3)c1=O)CCCC2 | / | i | i | -1.4 | -14.8 | -0.342
Clc1ccc(-c2noc(CCCOc3ccccc3)n2)cc1 | -13.8 | i | i | 18.0 | -4.8 | -0.462
O=C(NC(=S)Nc1nc2c(s1)CCCC2)c1ccccc1 | -4.2 | i | i | 2.1 | -3.9 | 11.4*
COc1ccc(Cl)cc1N(C(=O)Nc1cccc(Cl)c1)C1=NCC(C)S1 (stereo not drawn) | -9.4 | i | i | 19.4 | -8.4 | 0.435
CON/C=N/C(=S)Nc1ncc(C(F)(F)F)cc1Cl | -18.2 | i | 51* | 5.3 | 14.8* | 74.6*
Cc1ccc(Sc2ncccc2COC(=O)NC(C)C)cc1 | 9.3 | i | i | 9.5 | 0.8 | -0.602
Cc1cc(OCC(=O)Nc2ccc(CN3CCOCC3)cc2)c2c(C)c(C)c(=O)oc2c1 | 305.1* | i | i | 15.3 | -4.4 | /
CN(CC(=O)NCCc1ccccc1)S(=O)(=O)c1ccc(Br)s1 | 61.3 | i | i | 11.8 | -4.0 | /
C=CCOc1c(Br)cc(/C=N/n2c(CC)n[nH]c2=S)cc1Br | -8.3 | i | i | 18.3 | -10.5 | 1.6
CCNC(=O)COC(=O)CCC(=O)c1cccs1 | -0.8 | i | i | 11.8 | -12.4 | 1.18
O=C(CNC(=O)c1ccccc1)NCc1ccc(Cl)cc1 | -20.1 | i | 18* | 14.1 | 27.7* | -0.572
